# Source: PubChem BioAssay
# Compounds with a hit are over-represented: about 1.9% of the library has one in this group of screens.
# CHRM5 PAM – human M5 muscarinic receptor positive allosteric modulators, primary screen, CHO-K1 cells, Fluo-8 calcium fluorescence | CHO-K1 hM5, ACh EC20 PAM; 0% = ACh EC20, 100% = ACh EC100 | 360,000 compounds, 0.3% hits | activation, % at 3 µM | Muscarinic acetylcholine receptor M5 (Homo sapiens), P08912;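 active means activation above the run cutoff, the mean activation of all test compounds plus 3 SD, cut at about 18% in these data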
#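 Test system: CHO-K1 hM5 cells / Doses: single-point, 3 µM nominal / Times: Post-acetylcholine fluorescence recording 140 s / Technique: Fluo-8 calcium fluorescence / Measure: Max/basal fluorescence ratio as % of EC20–EC100 ACh window / Benchmarks: low control EC20 acetylcholine (0%), high control EC100 acetylcholine (100%) / Replicates: one well per compound, no replicates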
# M4 antag – human M4 muscarinic receptor antagonists, primary screen, CHO cells, Fluo-8 calcium fluorescence. inhibition, % at 3 µM. CHO-hM4 cells, ACh EC80. Muscarinic acetylcholine receptor M4 (Homo sapiens), P08173. 360,000 compounds, 0.73% hits. AID 624125, 2012;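 active means inhibition above its plate's cutoff, the mean inhibition of sample wells plus 3 SD, cut at about 27% in these data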
# Target sequence (P08173 whole entry, looked up): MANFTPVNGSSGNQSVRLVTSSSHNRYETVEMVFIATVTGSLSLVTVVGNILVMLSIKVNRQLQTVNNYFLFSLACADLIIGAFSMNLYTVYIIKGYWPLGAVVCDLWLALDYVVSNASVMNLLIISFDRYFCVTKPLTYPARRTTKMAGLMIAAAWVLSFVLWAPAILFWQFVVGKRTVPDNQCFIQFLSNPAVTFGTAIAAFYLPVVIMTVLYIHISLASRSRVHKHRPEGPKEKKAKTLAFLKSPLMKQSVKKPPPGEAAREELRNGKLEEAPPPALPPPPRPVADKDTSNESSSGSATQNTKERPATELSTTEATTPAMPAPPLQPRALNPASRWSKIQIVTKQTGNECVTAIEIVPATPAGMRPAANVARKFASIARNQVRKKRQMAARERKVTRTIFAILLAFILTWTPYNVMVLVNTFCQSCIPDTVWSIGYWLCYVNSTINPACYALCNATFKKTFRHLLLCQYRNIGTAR
# M4 ag – human M4 muscarinic receptor agonists, primary screen, CHO-K1 cells, Fluo-8 calcium fluorescence | 360,000 compounds, 0.14% hits | CHO-K1 hM4/Gqi5; vehicle 0%, full acetylcholine response 100% | activation, % at 3 µM | Muscarinic acetylcholine receptor M4 (Homo sapiens), P08173 | AID 624127, 2012;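 active means activation above the run mean over all test wells plus 3 SD, cut at about 32% in these data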;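 further: peak over basal fluorescence ratio per well then scaled between controls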
# CHRM5 antagonist – human M5 muscarinic receptor antagonists, primary screen, CHO cells, Fluo-8 calcium fluorescence; Muscarinic acetylcholine receptor M5 (Homo sapiens), P08912; CHO-hM5 cells, ACh EC80; inhibition, % at 3 µM; 360,000 compounds, 0.59% hits; AID 624040, 2012;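 active means inhibition above a per-plate cutoff, the mean of that plate's test compounds plus 3 SD, cut at about 27% in these data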
# M4 PAM – human M4 muscarinic receptor positive allosteric modulators, primary screen, CHO-K1 cells, Fluo-8 calcium fluorescence | activation, % at 3 µM | Muscarinic acetylcholine receptor M4 (Homo sapiens), P08173 | CHO-K1 hM4/Gqi5, ACh EC20; 0% = ACh EC20, 100% = maximal ACh | 360,000 compounds, 0.4% hits;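 active means activation above its plate's cutoff, the mean activation of sample wells plus 3 SD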
# M5 ag – human M5 muscarinic receptor agonists, primary screen, CHO-K1 cells, Fluo-8 calcium fluorescence; CHO-K1 hM5 cells; 0% DMSO wells, 100% maximal acetylcholine response; AID 624037, 2012; 360,000 compounds, 0.19% hits; activation, % at 3 µM; Muscarinic acetylcholine receptor M5 (Homo sapiens), P08912;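 active means activation above the run's mean over test compounds plus 3 SD, cut at about 23% in these data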;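 further: signal is peak over basal fluorescence ratio across the kinetic read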
# A number is an active result; . = inactive.
SMILES,CHRM5 PAM,M4 antag,M4 ag,CHRM5 antagonist,M4 PAM,M5 ag
O=c1c2cc(NC(=S)N3CCCC3)ccc2nc2n1CCCCC2,.,.,.,.,.,.
Nc1ccn([C@@H]2O[C@H](C(=O)N3CCCN(Cc4cccs4)CC3)[C@@H](O)[C@H]2O)c(=O)n1,.,.,.,.,.,.
CC(C)(C)NC(=O)C(c1ccccn1)N(C(=O)c1csnn1)C1CCCCC1 (stereo not given),.,.,.,.,.,.
COc1ccc(-c2nnc(-c3ccc(OCC(C)C)cc3)o2)cc1,.,.,.,.,22,.
CC(=O)N1CCN(Cc2nc3cc(NC(=O)c4ccccc4)ccc3n2C)CC1,.,.,.,.,.,.
Cc1ccc(C)c(NS(=O)(=O)c2c(C)nn(C)c2C)c1,.,.,.,.,.,.
COc1ccccc1Nc1nc(-c2ccc3c(c2)NC(=O)CO3)cs1,.,.,.,.,.,.
CC(C)c1ccc(NC(=O)C2(C)Cc3c(-c4ccccc4)ccnc3O2)cc1 (stereo not given),.,.,.,.,.,.
COc1cc(CNc2ncnc3c2ncn3[C@H]2CN(Cc3cccc4ccccc34)C[C@@H](CO)O2)cc(OC)c1OC,.,.,.,.,.,.
C=CCn1c2c(c(=O)[nH]c1=S)CN(C(C)c1ccccc1)CN2 (stereo not given),.,.,.,.,.,.
Cc1ccccc1OCCCN1C(=O)C(=O)c2cccc(C)c21,.,.,.,.,.,26
CCOC(=O)CSc1nc(C)c(CC)c(C)c1C(N)=O,.,.,.,.,.,.
CC(C)(C)C(=O)Nc1nnc([C@H]2C[C@H](O)[C@@H](CO)O2)s1,.,.,.,.,.,.
CC1(C(=O)NCc2ccccc2)CSCC(=O)N1C1CC1 (stereo not given),.,.,.,.,.,.
CCOC(=O)c1[nH]ncc1CN1CCCC(C(=O)c2cccc(OC(C)C)c2)C1 (stereo not given),.,.,.,.,.,.
CCOC(=O)/C(=C/C=C1\Sc2ccccc2N1CC)C(C)=O,.,.,.,.,.,47
COC(=O)C[C@H]1C=C[C@H](NC(=O)C2CCOCC2)[C@@H](CO)O1,.,.,.,.,.,.
O=C(O)C1CCN(C(=O)c2ccccc2C(=O)N2CCC(C(=O)O)CC2)CC1,.,.,.,.,.,.
Cc1nn2c(nc1=O)SCC(c1ccccc1)=N2,28.4,.,.,.,.,.
Cc1c(CCOC(=O)c2cc([N+](=O)[O-])cc([N+](=O)[O-])c2)sc[n+]1CC(=O)c1ccc(Br)cc1,.,29,.,.,.,.
Cc1cccn2c(=O)c(/C=C(\C#N)C(N)=O)c(N3CCN(Cc4ccc5c(c4)OCO5)CC3)nc12,.,40,.,.,.,.
Cc1cnc(NC(=O)CSc2nnc(-c3ccncc3)n2C2CCCCC2)s1,.,.,.,.,33,.
Cc1cc(C)c2c(=O)n(CC(=O)Nc3ccc(Br)c(C)c3)sc2n1,.,.,.,.,.,.
O=C(/C=C\c1cn(-c2ccccc2)nc1-c1ccc2c(c1)OCCO2)N1CCOCC1,.,.,.,.,.,.
Cc1ccc(Nc2cc(C)nn2-c2nc(C)cc(=O)[nH]2)cc1,.,58.8,.,40.7,.,.
SMILES,CHRM5 PAM,M4 antag,M4 ag,CHRM5 antagonist,M4 PAM,M5 ag
CC(C)CNC(=O)C1(C)CCCCCN1C(=O)c1csnn1 (stereo not given),.,.,.,.,19,.
O=C1CCC(OCc2ccccc2)CCN1[C@H](CSc1ccccc1)Cc1ccccc1 (stereo not given in full),.,.,.,.,.,.
CCN(CC)CC#CC(O)(c1ccccc1)c1ccccc1,.,88,.,98,.,.
COc1cc(/C=C2\CC/C(=C\c3ccc(OCCO)c(OC)c3)C2=O)ccc1OCCO,.,.,.,.,.,54.8
S=c1[nH]ncn1-c1ccccn1,.,.,.,.,25,.
Cc1cc(OCC(=O)Nc2ccncc2)c(C)cc1Br,.,.,.,33.7,.,.
CCOC(=O)CC(=O)Nc1ccccc1C(=O)O,.,.,.,.,25.1,.
Cc1ccc2c(c1)C(=O)C(=O)N2Cc1ccc(C(F)(F)F)cc1,.,.,32,.,.,44
CNC(=O)N1c2ccccc2CCc2ccccc21,.,.,.,.,.,.
COc1ccc2ccccc2c1-c1sc(Nc2ccccc2)n[n+]1-c1ccc(F)cc1,.,.,32,35,.,28
CC1=CC(=O)C=C(C)C1=NOS(=O)(=O)c1ccccc1,.,32,.,41,.,23
COC(=O)c1sccc1NC(=O)Nc1cc(C)cc(C)c1,.,.,.,28.9,.,.
CCOc1ccccc1C1c2[nH]c3ccccc3c2C[C@H]2C(=O)N(C3CCN(Cc4ccccc4)CC3)CC(=O)N12 (stereo not given in full),.,.,.,.,.,.
COCCNS(=O)(=O)c1ccc2c(c1)C(=NO)c1cc(S(=O)(=O)NCCOC)ccc1-2,.,.,.,.,.,.
CCCC1=NN2C(=N)/C(=C\c3cc(C)n(Cc4ccccc4)c3C)C(=O)N=C2S1,.,.,42,.,.,36
O=C(O)CCSc1ccccn1,.,.,.,.,.,.
CCOC(=O)C1=CCN(S(=O)(=O)c2ccccc2Br)C1c1ccc(Cl)c(Cl)c1 (stereo not given),.,.,.,.,.,.
Cc1ccc(Cl)cc1N1CCN(C(=O)C2CCN(S(=O)(=O)c3c(C)nn(C)c3C)CC2)CC1,.,.,.,30,.,.
CCOC(=O)C1CCCN(C(=S)Nc2cccc(Cl)c2C)C1 (stereo not given),.,.,.,.,.,28
C=CCC[C@H](Cc1ccc(F)cc1)C(=O)OC[C@H](Cc1c[nH]c2ccccc12)NC(=O)[C@H](CC=C)CC(=O)NCCO,.,30,.,.,.,.
CN(Cc1ccccc1)Cc1cc(=O)oc2ccc3ccccc3c12,.,.,.,.,.,.
Cc1csc2c(N3CCN(C(=O)Nc4ccccc4)CC3)ncnc12,.,.,.,.,.,.
